According to ChEMBL document CHEMBL5360580 (Eur J Med Chem, 2023):
Calls of active or inactive are those of the source. The rule behind the calls is not given here.

Key:
SARS-CoV-2 [1] = assay: Antiviral activity against SARS-CoV-2 infected in African green monkey Vero E6 cells assessed as inhibition of viral replication at 1 uM incubated for 24 hrs by IFA assay relative to control; assay type: functional; conditions: Severe acute respiratory syndrome coronavirus 2, Vero C1008
SARS-CoV-2 [2] = assay: Antiviral activity against SARS-CoV-2 infected in African green monkey Vero E6 cells assessed as inhibition of viral replication at 5 uM incubated for 24 hrs by IFA assay relative to control; assay type: functional; conditions: Severe acute respiratory syndrome coronavirus 2, Vero C1008
SARS-CoV-2 [3] = assay: Antiviral activity against SARS-CoV-2 infected in African green monkey Vero E6 cells assessed as inhibition of viral replication incubated for 24 hrs by IFA assay; assay type: functional, organism-based; conditions: Severe acute respiratory syndrome coronavirus 2, Vero C1008, 24 h
Vero C1008 [4] = assay: Cytotoxicity against African green monkey Vero E6 cells assessed as reduction in cell viability measured after 48 hrs by CCK-8 assay; assay type: toxicity, cell-based; conditions: chlorocebus sabaeus, vero c1008, 48 h
[5] = Selectivity index, ratio of CC50 for cytotoxicity against African green monkey Vero E6 to EC50 for antiviral activity against SARS-CoV-2 infected in African green monkey Vero E6 cells; assay type: toxicity, cell-based, Vero C1008; conditions: read-out: Ratio CC50/EC50
[6] = Half life in ICR mouse at 30 mg/kg, po measured upto 24 hrs by LC-MS/MS analysis; assay type: ADME, organism-based; conditions: in vivo
Outline: (§1)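 Male-unspecified ICR (CD-1) mice, N = 3 per group, were fasted 12 h. Compound in DMSO/0.5% HMPC (5/95, v/v) was given orally at 30 mg/kg or intravenously at 2.5 mg/kg. Femoral-vein blood was drawn at 0.25, 0.5, 1, 2, 4, 8 and 24 h, and serum analyte levels were measured by LC-MS/MS.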

[7] = Cmax in ICR mouse at 30 mg/kg, po measured upto 24 hrs by LC-MS/MS analysis; assay type: ADME, organism-based; parameters: dose 30 mg/kg, time < 24 hrs, route po; conditions: in vivo; outline: as §1
[8] = AUClast in ICR mouse at 30 mg/kg, po measured upto 24 hrs by LC-MS/MS analysis; assay type: ADME, organism-based; parameters: dose 30 mg/kg, time < 24 hrs, route po; conditions: in vivo; outline: as §1
[9] = Observed AUC (0 to infinity) in ICR mouse at 30 mg/kg, po measured upto 24 hrs by LC-MS/MS analysis; assay type: ADME, organism-based; parameters: dose 30 mg/kg, time < 24 hrs, route po; conditions: in vivo; outline: as §1
[10] = Observed MRT (0 to infinity) in ICR mouse at 30 mg/kg, po measured upto 24 hrs by LC-MS/MS analysis; assay type: ADME, organism-based; conditions: in vivo; outline: as §1
[11] = Prodrug conversion in ICR mouse plasma assessed as half life of compound 5-chloro-4-fluoro-2-hydroxy-N-(4-(trifluoromethoxy)phenyl)benzamide at 30 mg/kg, po and 2.5 mg/kg, iv measured upto 24 hrs by LC-MS/MS analysis; assay type: ADME, organism-based; conditions: in vivo
Outline: (§2)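 Prodrugs were given to fasted ICR (CD-1) mice (N = 3) in DMSO/0.5% HMPC (5/95), at 30 mg/kg po or 2.5 mg/kg iv. Serum from femoral-vein blood taken 0.25–24 h was analysed by LC-MS/MS for the released parent compound, with mole correction applied to the parameters.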

[12] = Prodrug conversion in ICR mouse plasma assessed as Cmax of compound 5-chloro-4-fluoro-2-hydroxy-N-(4-(trifluoromethoxy)phenyl)benzamide at 30 mg/kg, po and 2.5 mg/kg, iv measured upto 24 hrs by LC-MS/MS analysis; assay type: ADME, organism-based; parameters: time < 24 hrs, dose 30 mg/kg, route po; conditions: in vivo; outline: as §2
[13] = Prodrug conversion in ICR mouse plasma assessed as AUClast of compound 5-chloro-4-fluoro-2-hydroxy-N-(4-(trifluoromethoxy)phenyl)benzamide at 30 mg/kg, po and 2.5 mg/kg, iv measured upto 24 hrs by LC-MS/MS analysis; assay type: ADME, organism-based; parameters: dose 30 mg/kg, time < 24 hrs, route po; conditions: in vivo; outline: as §2
[14] = Prodrug conversion in ICR mouse plasma assessed as Observed AUC (0 to infinity) of compound 5-chloro-4-fluoro-2-hydroxy-N-(4-(trifluoromethoxy)phenyl)benzamide at 30 mg/kg, po and 2.5 mg/kg, iv measured upto 24 hrs by LC-MS/MS analysis; assay type: ADME, organism-based; parameters: time < 24 hrs, dose 30 mg/kg, route po; conditions: in vivo; outline: as §2
[15] = Prodrug conversion in ICR mouse plasma assessed as Observed MRT (0 to infinity) of compound 5-chloro-4-fluoro-2-hydroxy-N-(4-(trifluoromethoxy)phenyl)benzamide at 30 mg/kg, po and 2.5 mg/kg, iv measured upto 24 hrs by LC-MS/MS analysis; assay type: ADME, organism-based; conditions: in vivo; outline: as §2
[16] = Prodrug conversion in ICR mouse plasma assessed as oral bioavailability of compound 5-chloro-4-fluoro-2-hydroxy-N-(4-(trifluoromethoxy)phenyl)benzamide at 30 mg/kg measured upto 24 hrs by LC-MS/MS analysis; assay type: ADME, organism-based; conditions: in vivo; outline: as §2
[17] = Aqueous solubility of compound at 0.5 mg/mL in presence of acetonitrile by HPLC analysis; assay type: physicochemical; conditions: buffer
Outline: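 Compound was suspended in water, vortexed vigorously and filtered through a 0.22 μm membrane. The filtrate was diluted 2-fold with 80% acetonitrile and analysed by reversed-phase amide HPLC. Concentration was read against a standard curve prepared from a 0.5 mg/mL solution in 80% acetonitrile. Single determination.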

SARS-CoV-2 [18] = assay: Antiviral activity against SARS-CoV-2 infected in African green monkey Vero E6 cells assessed as inhibition of viral replication at 2.5 uM incubated for 24 hrs by IFA assay relative to control; assay type: functional; conditions: Severe acute respiratory syndrome coronavirus 2, Vero C1008
Vero C1008 [19] = assay: Downregulation of SKP2 level in African green monkey Vero E6 cells at 0.3 to 10 uM measured after 16 hrs by Western blotting analysis; assay type: functional, cell-based; conditions: Chlorocebus sabaeus, dose 0.3-10 µM
Outline: (§3)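 Vero-E6 cells in DMEM with 10% FBS were cultured overnight at 37 °C, 5% CO2, then treated with a concentration series for 16 h. Lysates were made in RIPA on ice and equalised for protein by BCA. Blots were probed for SKP2 or Beclin-1 plus β-actin and detected by ECL. The band-intensity ratio to β-actin was normalised to DMSO control.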

Vero C1008 [20] = assay: Downregulation of BECN1 level in African green monkey Vero E6 cells at 10 uM measured after 16 hrs by Western blotting analysis; assay type: functional, cell-based; conditions: Chlorocebus sabaeus; outline: as §3
Vero C1008 [21] = assay: Downregulation of BECN1 level in African green monkey Vero E6 cells at 1 to 3 uM measured after 16 hrs by Western blotting analysis; assay type: functional, cell-based; conditions: Chlorocebus sabaeus, dose 1-3 µM; outline: as §3
[22] = Half life in ICR mouse at 2.5 mg/kg, iv measured upto 24 hrs by LC-MS/MS analysis; assay type: ADME, organism-based; conditions: ICR, in vivo; outline: as §1
[23] = AUClast in ICR mouse at 2.5 mg/kg, iv measured upto 24 hrs by LC-MS/MS analysis; assay type: ADME, organism-based; parameters: dose 2.5 mg/kg, time < 24 hrs, route iv; conditions: ICR, in vivo; outline: as §1
[24] = Observed AUC (0 to infinity) in ICR mouse at 2.5 mg/kg, iv measured upto 24 hrs by LC-MS/MS analysis; assay type: ADME, organism-based; parameters: dose 2.5 mg/kg, time < 24 hrs, route iv; conditions: ICR, in vivo; outline: as §1
[25] = Observed MRT (0 to infinity) in ICR mouse at 2.5 mg/kg, iv measured upto 24 hrs by LC-MS/MS analysis; assay type: ADME, organism-based; conditions: ICR, in vivo; outline: as §1
[26] = Cmax in ICR mouse at 2.5 mg/kg, iv measured upto 24 hrs by LC-MS/MS analysis; assay type: ADME, organism-based; parameters: dose 2.5 mg/kg, time < 24 hrs, route iv; conditions: in vivo; outline: as §1

CCC(CC)COC(=O)[C@H](C)N[P@](=O)(OC[C@H]1O[C@@](C#N)(c2ccc3c(N)ncnn23)[C@H](O)[C@@H]1O)Oc1ccccc1
inhibition at 1 µM (SARS-CoV-2 [1]): < 10% | inhibition at 5 µM (SARS-CoV-2 [2]): 99%

Oc1ccc(Cl)cc1-c1nnc(-c2ccc(C(F)(F)F)cc2)o1
inhibition at 1 µM (SARS-CoV-2 [1]): < 10%

O=C(NCc1ccc(C(F)(F)F)cc1)c1cc(Cl)ccc1O
inhibition at 1 µM (SARS-CoV-2 [1]): 55%

CC(=O)c1cc(Cl)cc(C(=O)Nc2ccc(C(F)(F)F)cc2)c1O
inhibition at 1 µM (SARS-CoV-2 [1]): 50%

O=C(NC(=O)c1cc(Cl)ccc1O)c1ccc(C(F)(F)F)cc1
inhibition at 1 µM (SARS-CoV-2 [1]): < 10%

CC(=O)Nc1ccc(NC(=O)c2cc(Cl)ccc2O)c(Cl)c1
inhibition at 1 µM (SARS-CoV-2 [1]): < 10%

O=C(Nc1ccc(C(F)(F)F)cc1)c1cc(Cl)c(F)cc1O
inhibition at 1 µM (SARS-CoV-2 [1]): 95% | EC50 (SARS-CoV-2 [3]): 1 µM | CC50 (Vero C1008 [4]): 3.73 µM | selectivity ratio [5]: 3.73 | t1/2 [6]: 3.1 h | Cmax [7]: 452 ng/mL | AUClast [8]: 1563 ng·h/mL | AUC [9]: 1573 ng·h/mL | MRT [10]: 5.45 h

CC(C)C(=O)Oc1cc(F)c(Cl)cc1C(=O)Nc1ccc(OC(F)(F)F)cc1
t1/2 [11]: 3.03 h | Cmax [12]: 5175 ng/mL | AUClast [13]: 17393 ng·h/mL | AUC [14]: 17551 ng·h/mL | MRT [15]: 5.52 h | F [16]: 39.75% | solubility [17]: 0.53 µg/mL

O=C(Nc1ccc([N+](=O)[O-])cc1Cl)c1cc(Cl)ccc1O [NICLOSAMIDE]
inhibition at 2.5 µM (SARS-CoV-2 [18]): 39% | CC50 (Vero C1008 [4]): 1.96 µM | t1/2 [6]: 1.99 h | Cmax [7]: 428 ng/mL | AUClast [8]: 478 ng·h/mL | AUC [9]: 522 ng·h/mL | MRT [10]: 2.81 h | solubility [17]: 0.16 µg/mL | Activity (Vero C1008 [19]): Active | Activity (Vero C1008 [20]): Active | Activity (Vero C1008 [21]): Active

O=C(Nc1ccc(C(F)(F)F)c(Cl)c1)c1cc(Cl)c(F)cc1O
inhibition at 1 µM (SARS-CoV-2 [1]): 95% | EC50 (SARS-CoV-2 [3]): 2.67 µM | CC50 (Vero C1008 [4]): 4.52 µM | selectivity ratio [5]: 1.69

CC(=O)Oc1cc(F)c(Cl)cc1C(=O)Nc1ccc(OC(F)(F)F)cc1
t1/2 [11]: 3.57 h | Cmax [12]: 4771 ng/mL | AUClast [13]: 16458 ng·h/mL | AUC [14]: 16726 ng·h/mL | MRT [15]: 6.03 h | F [16]: 37.61% | solubility [17]: 0.71 µg/mL

C[C@H](N)C(=O)Oc1cc(F)c(Cl)cc1C(=O)Nc1ccc(OC(F)(F)F)cc1.Cl
half-life [22]: 2.92 h | AUC(0-t) at 24 h [23]: 6670 ng·h/mL | AUC(0-inf) [24]: 6700 ng·h/mL | MRT inf [25]: 5.02 h | Cmax [26]: 3360 ng/mL

CS(=O)(=O)Nc1ccc(NC(=O)c2cc(Cl)ccc2O)c(Cl)c1
inhibition at 1 µM (SARS-CoV-2 [1]): < 10%

O=C(Nc1ccc(C(F)(F)F)cc1)c1cc(Cl)cc([N+](=O)[O-])c1O
inhibition at 1 µM (SARS-CoV-2 [1]): 50%

O=C(Nc1ccc(C(F)(F)F)cc1)c1cc(Cl)ccc1O
inhibition at 1 µM (SARS-CoV-2 [1]): 95% | EC50 (SARS-CoV-2 [3]): 1.31 µM

N#Cc1ccc(Cl)cc1C(=O)Nc1ccc(C(F)(F)F)cc1
inhibition at 1 µM (SARS-CoV-2 [1]): < 10%

O=C(Nc1ccc(C(F)(F)F)cc1)c1ccccc1O
inhibition at 1 µM (SARS-CoV-2 [1]): < 10%

O=C(Nc1ccc(C(F)(F)F)cc1)c1cc(F)ccc1O
inhibition at 1 µM (SARS-CoV-2 [1]): 92% | EC50 (SARS-CoV-2 [3]): 1.64 µM | CC50 (Vero C1008 [4]): 1.61 µM | selectivity ratio [5]: 0.98

O=C(Nc1ccc(C(F)(F)F)cc1)c1cc(Cl)cc(Cl)c1O
inhibition at 1 µM (SARS-CoV-2 [1]): < 10%

O=S(=O)(Nc1ccc(C(F)(F)F)cc1)c1cc(Cl)ccc1O
inhibition at 1 µM (SARS-CoV-2 [1]): < 10%

Oc1ccc(Cl)cc1-c1nnc(-c2ccc(C(F)(F)F)cc2)[nH]1
inhibition at 1 µM (SARS-CoV-2 [1]): < 10%

O=C(Nc1ccc(C(F)(F)F)cc1)c1cc(Cl)cnc1O
inhibition at 1 µM (SARS-CoV-2 [1]): 50%

Nc1ccc(NC(=O)c2cc(Cl)ccc2O)c(Cl)c1
inhibition at 1 µM (SARS-CoV-2 [1]): < 10%

O=C(Nc1ccc(OC(F)(F)F)cc1)c1cc(Cl)ccc1O
inhibition at 1 µM (SARS-CoV-2 [1]): 55%

COc1ccc(Cl)cc1C(=O)Nc1ccc(C(F)(F)F)cc1
inhibition at 1 µM (SARS-CoV-2 [1]): < 10%

O=C(Nc1ccc(C(F)(F)F)cc1Cl)c1cc(Cl)ccc1O
inhibition at 1 µM (SARS-CoV-2 [1]): 79%

O=C(Nc1ccc(SC(F)(F)F)cc1)c1cc(Cl)c(F)cc1O
inhibition at 1 µM (SARS-CoV-2 [1]): 87% | EC50 (SARS-CoV-2 [3]): 1.61 µM | CC50 (Vero C1008 [4]): 2.63 µM | selectivity ratio [5]: 1.63
